Active and inactive are the calls of the source. Rule as the data show it, unless noted: active = inhibition above about 30%; inactive = the rest.
Tests used:
[1] = Her2 expression decrease, cell viability multiplex – SKBR3 breast tumor cells, AlphaScreen, ATP viability, primary screen (AID 461;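 active = Her2 level under about 52% in both replicate screens, with viability over 70% of control, limit read from the data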;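 as to Her2 level: lower value means less Her2 protein in the cells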;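 as to viability: percent of carrier control wells set as 100% viability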); conditions: SKBR3 Her2 protein level, 18-24 h, measured here: SKBR3 viability, ATP luminescence, at 10 µM
[2] = target: Receptor tyrosine-protein kinase erbB-2 (Homo sapiens) (UniProt P04626); assay: as above; conditions: 18-24 h, at 10 µM, stronger effect = lower value
[3] = reduced viability of SK-BR-3 breast cancer cells – cell-based, 24 h, human, pilot screen (AID 572;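 active = viability at or below 10% of carrier control in both of two separate runs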;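 also: compound exposure lasted between 18 and 24 h rather than exactly 24 h; 100% = carrier-treated control wells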); conditions: SK-BR-3 viability, CellTiter-Glo luminescence, at 10 µM, stronger effect = lower value
[4] = HUVEC growth inhibition – cell-based, human, primary screen (AID 575;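 active = viability at or below 30% in both replicate assays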;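 also: 100% = median of untreated cell wells with 0.1% DMSO on each plate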); conditions: HUVEC proliferation, CellTiter-Glo luminescence, 72 h; at 10 µM; stronger effect = lower value
Method in brief: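 Material: primary human umbilical vein endothelial cells / Schedule: 72 h exposure, 37 °C, 5% CO2, 30 min RT equilibration / Signal: ATP-based CellTiter-Glo luminescent read / Read-out basis: percent of median DMSO-control luminescence / Control set: 32 DMSO-only cell-control wells (high), 32 MePR drug-control wells (low) per plate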

[5] = H69AR cell proliferation blockers – human, duplicate replicates, primary screen (AID 580;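 active = viability at or under a set limit in both replicates, limit being median viability minus 3 SD, cut at about 48% in these data, passing the limit was not always enough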;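 also: 100% = mean luminescence of untreated wells and 0% = no signal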); conditions: H69AR lung tumor cells viability, ATP luminescence, 72 h; at 10 µM; stronger effect = lower value
[6] = MRP1 drug-resistance reversers in H69AR cells – cell-based, doxorubicin co-treatment, pilot screen (AID 601;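 active = viability loss from added drug above about 55%, and viability with drug at most 40%, in both replicates, limit read from the data, passing the limit was not always enough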); conditions: CellTiter-Glo, 72 h, at 10 µM; for differential viability (reversal): stronger effect = higher value
[7] = yeast transport mutant growth inhibition pilot in 384-well plates, post-Golgi transport modulator project (AID 636; in the data active = inhibition above about 31%); conditions: absorbance 615 nm, about 18 h, stronger effect = higher value
[8] = growth suppression of yeast trafficking mutant, preliminary HTS, modulators of trafficking downstream of Golgi apparatus project, 1536-format plate, OD 615 nm (AID 637); conditions: yeast transport mutant growth, absorbance 615 nm, 18 h; stronger effect = higher value
[9] = H69AR cells + 2 uM doxorubicin, measured here: viability with 2 uM doxorubicin, stronger effect = lower value
[10] = H69AR cells, compound alone cytotoxicity

Chain of Receptor tyrosine-protein kinase erbB-2 (Homo sapiens) (P04626 whole entry, looked up): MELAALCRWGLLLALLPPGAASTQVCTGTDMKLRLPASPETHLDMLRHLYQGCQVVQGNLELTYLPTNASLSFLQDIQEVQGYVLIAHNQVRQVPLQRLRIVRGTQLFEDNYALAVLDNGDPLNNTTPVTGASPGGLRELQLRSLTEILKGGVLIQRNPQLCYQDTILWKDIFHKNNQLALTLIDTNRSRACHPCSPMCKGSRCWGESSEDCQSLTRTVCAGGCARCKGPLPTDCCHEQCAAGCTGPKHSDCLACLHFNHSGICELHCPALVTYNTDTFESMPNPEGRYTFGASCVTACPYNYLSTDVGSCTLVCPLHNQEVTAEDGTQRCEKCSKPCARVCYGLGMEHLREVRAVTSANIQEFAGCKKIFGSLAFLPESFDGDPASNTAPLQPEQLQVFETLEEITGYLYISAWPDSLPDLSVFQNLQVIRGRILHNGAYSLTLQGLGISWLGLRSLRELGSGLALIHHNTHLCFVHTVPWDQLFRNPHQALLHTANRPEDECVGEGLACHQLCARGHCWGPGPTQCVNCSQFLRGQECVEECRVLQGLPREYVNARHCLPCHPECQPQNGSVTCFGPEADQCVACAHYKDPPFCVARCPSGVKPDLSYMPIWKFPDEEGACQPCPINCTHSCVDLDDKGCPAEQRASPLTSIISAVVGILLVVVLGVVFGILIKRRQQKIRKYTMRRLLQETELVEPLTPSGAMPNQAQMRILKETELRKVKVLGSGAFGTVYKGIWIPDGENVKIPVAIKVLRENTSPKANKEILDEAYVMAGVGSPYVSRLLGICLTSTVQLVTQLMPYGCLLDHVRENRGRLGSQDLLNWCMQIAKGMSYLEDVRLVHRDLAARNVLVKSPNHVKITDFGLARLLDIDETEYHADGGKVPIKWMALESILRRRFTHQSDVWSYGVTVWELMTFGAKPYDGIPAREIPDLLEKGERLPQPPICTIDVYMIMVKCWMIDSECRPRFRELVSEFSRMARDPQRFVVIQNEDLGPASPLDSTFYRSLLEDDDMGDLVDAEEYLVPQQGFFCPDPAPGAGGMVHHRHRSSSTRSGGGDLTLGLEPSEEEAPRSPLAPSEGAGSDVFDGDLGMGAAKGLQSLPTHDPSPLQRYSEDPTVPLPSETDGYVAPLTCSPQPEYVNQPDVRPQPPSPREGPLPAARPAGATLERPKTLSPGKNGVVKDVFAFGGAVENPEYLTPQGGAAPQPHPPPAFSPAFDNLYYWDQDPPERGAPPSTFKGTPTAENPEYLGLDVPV

SMILES | viability [1] | Her2 level [2] | viability [3] | viability [4] | viability [5] | differential viability (reversal) ([6]; H69AR cells + 2 uM doxorubicin) | viability [6, 9] | viability [6, 10] | inhibition [7] | inhibition [8]
Cc1cc(C)n2nc(C(=O)NCc3ccco3)nc2n1 | 101% | 90% (inactive) | 101% (inactive) | 91.4% (inactive) | 99% (inactive) | 4.53% (inactive) | 94.5% | 99% | -0.26% (inactive) | -5.32% (inactive)
O=C(CCN1CCOCC1)Nc1cccc(Br)c1 | 100% | 86% (inactive) | 100% (inactive) | 78.9% (inactive) | 92.9% (inactive) | 7.72% (inactive) | 85.2% | 92.9% | -5.47% (inactive) | -6.56% (inactive)
CCCCCCC(C)n1[nH]c(=O)c2c(C)cc(=O)[nH]c21 (stereo not given) | 89.5% | 107% (inactive) | 89.5% (inactive) | 77.7% (inactive) | 94.2% (inactive) | -4.37% (inactive) | 98.6% | 94.2% | -1.73% (inactive) | -7.54% (inactive)
O=C(Cn1ncc2c(=O)oc3ccccc3c21)NCC1CCCO1 (stereo not given) | 104% | 102% (inactive) | 104% (inactive) | 108% (inactive) | 94.8% (inactive) | -7.15% (inactive) | 102% | 94.8% | -3.59% (inactive) | -1.17% (inactive)
COCCNc1nc(C(C)(C)C)nc2c1nnn2Cc1ccccc1Cl | 87% | 86.5% (inactive) | 87% (inactive) | 119% (inactive) | 96.1% (inactive) | 1.67% (inactive) | 94.4% | 96.1% | -0.66% (inactive) | -3.33% (inactive)
CC(=O)Nc1ccc(S(=O)(=O)N2CCC(NC(C)=O)(c3cccc(F)c3)CC2)cc1 | 89% | 79% (inactive) | 89% (inactive) | 100% (inactive) | 104% (inactive) | 13% (inactive) | 90.5% | 104% | -6.89% (inactive) | 0.82% (inactive)
CN(C)/C=C1\N=C(c2ccc3c(c2)OCO3)OC1=O | 91% | 94.5% (inactive) | 91% (inactive) | 94.4% (inactive) | 98.1% (inactive) | 21.1% (inactive) | 76.9% | 98.1% | -1.56% (inactive) | -4.5% (inactive)
Cc1ccc(CN2C(=O)CCC2C(=O)NCC2CCCO2)cc1 (stereo not given) | 90% | 81% (inactive) | 90% (inactive) | 82.8% (inactive) | 103% (inactive) | 5.64% (inactive) | 97.3% | 103% | -1.45% (inactive) | 3.55% (inactive)
COc1ccc(OCCCC(=O)Nc2ccc3c(c2)OCCO3)cc1 | 99.5% | 93.5% (inactive) | 99.5% (inactive) | 81.8% (inactive) | 82.7% (inactive) | -3.62% (inactive) | 86.3% | 82.7% | -6.76% (inactive) | -6.83% (inactive)
COc1ccc(NC(=O)CCS(=O)(=O)c2ccc(OC)cc2)cc1 | 96% | 104% (inactive) | 96% (inactive) | 94.8% (inactive) | 83.4% (inactive) | -9.78% (inactive) | 93.2% | 83.4% | -0.4% (inactive) | -7.26% (inactive)
O=C(Nc1ccccc1C(=O)N1CCCCCC1)c1cccc(S(=O)(=O)N2CCOCC2)c1 | 95.5% | 96% (inactive) | 95.5% (inactive) | 94.1% (inactive) | 95.5% (inactive) | -7.13% (inactive) | 103% | 95.5% | -1.84% (inactive) | -1.45% (inactive)
CCOC(=O)c1ccc(Oc2cc(C)nc(SC)n2)cc1 | 88.5% | 99% (inactive) | 88.5% (inactive) | 36.8% (inactive) | 16.5% (active) | -52% (inactive) | 68.5% | 16.5% | -5.54% (inactive) | 2.3% (inactive)
CCC1(C)Cc2c(C#N)c(N)n(-c3ccccc3)c(=O)c2CO1 (stereo not given) | 100% | 106% (inactive) | 100% (inactive) | 104% (inactive) | 109% (inactive) | 19.4% (inactive) | 89.7% | 109% | -0.13% (inactive) | -3.64% (inactive)
CCOC(=O)C1=C(c2ccccc2)N2CCN=C2S1 | 94.5% | 100% (inactive) | 94.5% (inactive) | 100% (inactive) | 94.8% (inactive) | 5.97% (inactive) | 88.8% | 94.8% | -0.93% (inactive) | -9.68% (inactive)
Cn1cccc1Cc1nnc(SCC(=O)Nc2ccc(F)cc2)n1-c1ccc(F)cc1 | 86% | 93% (inactive) | 86% (inactive) | 71.9% (inactive) | 80.2% (inactive) | -9.93% (inactive) | 90.1% | 80.2% | 0% (inactive) | -1% (inactive)
CCOC(=O)c1ccc(-n2c(=O)[nH]c3ccccc3c2=O)cc1 | 102% | 120% (inactive) | 102% (inactive) | 105% (inactive) | 93.1% (inactive) | 2.73% (inactive) | 90.4% | 93.1% | 3.07% (inactive) | -2.74% (inactive)

SMILES | viability [1] | Her2 level [2] | viability [3] | viability [4] | viability [5] | differential viability (reversal) ([6]; H69AR cells + 2 uM doxorubicin) | viability [6, 9] | viability [6, 10] | inhibition [7] | inhibition [8]
O=C(NCCC1=CCCCC1)C1CCN(S(=O)(=O)c2cccc3nsnc23)CC1 | 104% | 92.5% (inactive) | 104% (inactive) | 58.5% (inactive) | 96.5% (inactive) | 14.2% (inactive) | 82.4% | 96.5% | -5.33% (inactive) | 0.98% (inactive)
CC1CCN(C(=O)CSc2nnc(-c3ccc(S(=O)(=O)N4CCOCC4)cc3)n2C)CC1 | 108% | 109% (inactive) | 108% (inactive) | 93.7% (inactive) | 88.3% (inactive) | -4.8% (inactive) | 93.1% | 88.3% | -4.4% (inactive) | -2.62% (inactive)
O=C1CC(c2ccccc2)n2nc(NC(=O)c3ccccn3)nc2N1 (stereo not given) | 104% | 78% (inactive) | 104% (inactive) | 84.3% (inactive) | 66.2% (inactive) | -18.7% (inactive) | 84.9% | 66.2% | -4.59% (inactive) | 4.6% (inactive)
Cc1ccc(-n2c(Cc3cccn3C)nnc2SCC(=O)NCc2ccc3c(c2)OCO3)cc1 | 97.5% | 89% (inactive) | 97.5% (inactive) | 88.2% (inactive) | 85.8% (inactive) | 5.04% (inactive) | 80.7% | 85.8% | -5.07% (inactive) | -4.59% (inactive)
O=C1c2ccccc2C(=O)N1CNc1ccccc1 | 96.5% | 93.5% (inactive) | 96.5% (inactive) | 108% (inactive) | 101% (inactive) | -17.7% (inactive) | 118% | 101% | -5.2% (inactive) | -1.15% (inactive)
O=C(C1CC1(c1ccccc1)c1ccccc1)N1CCOCC1 (stereo not given) | 112% | 106% (inactive) | 112% (inactive) | 99.3% (inactive) | 98.8% (inactive) | 11.4% (inactive) | 87.3% | 98.8% | -5.6% (inactive) | 1.45% (inactive)
Cc1csc2ncc(C(=O)N3CCc4ccccc43)c(=O)n12 | 95.5% | 109% (inactive) | 95.5% (inactive) | 86% (inactive) | 89% (inactive) | -3.54% (inactive) | 92.5% | 89% | -7.2% (inactive) | 4% (inactive)
Cc1cc2n(n1)C(c1ccccc1)Nc1ccccc1-2 (stereo not given) | 97% | 104% (inactive) | 97% (inactive) | 77.1% (inactive) | 90.7% (inactive) | 1.64% (inactive) | 89.1% | 90.7% | -6% (inactive) | -6.13% (inactive)
COc1ccc(C2N(C(=O)c3ccccc3)CCN2C(=O)c2ccccc2)cc1 | 114% | 103% (inactive) | 114% (inactive) | 113% (inactive) | 103% (inactive) | 2.48% (inactive) | 100% | 103% | -1.04% (inactive) | 5.41% (inactive)
Cc1cc(C(=O)NCc2ccc(S(N)(=O)=O)cc2)cs1 | 84.5% | 87.5% (inactive) | 84.5% (inactive) | 105% (inactive) | 104% (inactive) | 13% (inactive) | 90.7% | 104% | -5.73% (inactive) | 4.1% (inactive)
CCOC(=O)C1CCN(c2c(N(C)Cc3ccco3)c(=O)c2=O)CC1 | 78% | 105% (inactive) | 78% (inactive) | 93% (inactive) | 104% (inactive) | 15% (inactive) | 88.9% | 104% | 0.13% (inactive) | -5.5% (inactive)
CCC(C)(C)NC(=O)C(OC(=O)c1ccco1)c1ccccc1OC (stereo not given) | 99% | 93% (inactive) | 99% (inactive) | 91.4% (inactive) | 106% (inactive) | 18.8% (inactive) | 87.2% | 106% | -3.65% (inactive) | -5% (inactive)
CCOC(=O)c1ccc(NC(=O)CSc2ncccn2)cc1 | 104% | 112% (inactive) | 104% (inactive) | 85.9% (inactive) | 96.9% (inactive) | 2.45% (inactive) | 94.5% | 96.9% | -0.53% (inactive) | 4.26% (inactive)
O=C(CCCCC(=O)NCc1cccs1)NCc1cccs1 | 95.5% | 106% (inactive) | 95.5% (inactive) | 99.7% (inactive) | 97.8% (inactive) | 0.77% (inactive) | 97% | 97.8% | 1.2% (inactive) | -7.42% (inactive)
CCC1C(=O)N=C(SCC(=O)Nc2cccc3ccccc23)NC1=O (stereo not given) | 112% | 100% (inactive) | 112% (inactive) | 106% (inactive) | 82.3% (inactive) | -9.84% (inactive) | 92.1% | 82.3% | -3.24% (inactive) | 0.63% (inactive)
